Calls of active or inactive are those of the source. No cut-off for these calls is given here. Where a SMILES comes first, the peptide text is derived from it. The star is where a group is joined. Cbz = O=C(OCc1ccccc1)*; CH2Cl = ClC*
Legend:
[1] = target: T1, ATP-dependent Clp protease proteolytic subunit (Staphylococcus aureus (strain NCTC 8325)) (UniProt Q2G036); experiment: Inhibition of N-terminal His6-sumo-tagged full length Staphylococcus aureus ClpP expressed in Escherichia coli […] assessed as enzyme activity recovery level at 20-fold molar excess pre-incubated for 10 mins before Suc-LY-AMC addition and measured after 1 hr followed by dialysis up to 72 hrs by fluorescence based assay relative to control; parameters: scale not given: the % may be the effect or the level left
T1 sequence (whole entry): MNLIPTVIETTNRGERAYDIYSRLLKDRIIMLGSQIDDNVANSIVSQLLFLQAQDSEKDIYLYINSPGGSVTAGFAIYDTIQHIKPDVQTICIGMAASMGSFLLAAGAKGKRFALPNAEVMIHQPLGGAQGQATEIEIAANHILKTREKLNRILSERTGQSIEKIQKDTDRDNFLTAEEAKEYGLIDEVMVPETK
Procedure, shortened: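 ClpP (1 μM, 100 mM Hepes pH 7.0, 100 mM NaCl) incubated 1 h at RT with 20-fold molar excess inhibitor or DMSO. Dialyzed at 4 °C, buffer changed after 6 h and then every 24 h. Aliquots assayed for peptidase activity with Suc-LY-AMC. Thrice, single sample.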

[2] = target: T1, ATP-dependent Clp protease proteolytic subunit (Staphylococcus aureus (strain NCTC 8325)); experiment: Inhibition of N-terminal His6-sumo-tagged full length Staphylococcus aureus ClpP expressed in Escherichia coli […] at 3 uM pre-incubated for 10 mins before 200 uM to 1 mM Suc-LY-AMC addition and measured after 1 hr by fluorescence based assay relative to control
Procedure, shortened: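 SaClpP (1 μM) in 100 mM Hepes pH 7.0, 100 mM NaCl preincubated 10 min at RT with 3 μM inhibitor. Suc-LY-AMC at 200 μM or 1 mM, fluorescence at 380/440 nm for 1 h at 37 °C. Slope relative to DMSO; three independent replicates.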

[3] = target: T1, ATP-dependent Clp protease proteolytic subunit (Staphylococcus aureus (strain NCTC 8325)); experiment: Binding affinity to N-terminal His6-sumo-tagged full length Staphylococcus aureus ClpP expressed in Escherichia coli […] assessed as change in melting temperature at 100 uM by differential scanning calorimetry analysis
Procedure, shortened: (§1)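 DSC: SaClpP at 0.5 mg/mL (25 μM) incubated at RT with 100 μM inhibitor in assay buffer. Scanned at 1 °C/min over 30–90 °C, with a buffer-buffer scan subtracted. Tm taken as the thermogram peak maximum. Run once, single sample.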

[4] = target: 20S proteasome (Homo sapiens) (UniProt P49721+P20618+P28074+P28062+P28065+P28072+P25786+P25787+P25788+P25789+P28066+P60900+O14818+Q8TAA3+P40306+A5LHX3+P49720+P28070+Q99436); experiment: Inhibition of 20S proteasome (unknown origin) pre-incubated before Suc-LLVY-AM addition and measured after 1 hr by fluorescence based assay; type: protein-complex assay
[5] = target: T2, ATP-dependent Clp protease proteolytic subunit (Staphylococcus aureus (strain NCTC 8325), UniProt Q2G036); experiment: Binding affinity to N-terminal His6-sumo-tagged full length Staphylococcus aureus ClpP expressed in Escherichia coli […] assessed as shifting of melting peak of SaClpP by differential scanning calorimetry analysis
T2 sequence (Q2G036 whole entry): T1 sequence (whole entry)
Procedure, shortened: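 DSC: 0.5 mg/mL (25 µM) SaClpP with 100 µM compound or two-fold dilution series, RT; scanned 30-90 °C at 1 °C/min, buffer-buffer scan subtracted; Tm from thermogram peak maximum; single run.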

[6] = Inhibition of human ClpP (57 to 277 residues) expressed in Escherichia coli […] pre-incubated for 10 mins before Ac-WLA-AMC addition and measured after 1 hr by fluorescence based assay relative to control
Procedure, shortened: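 hClpP (3.5 μM monomer) in 25 mM Tris-HCl pH 8.0, 100 mM KCl. Preincubated 10 min at RT with inhibitor, two-fold dilutions over 8 steps from 100 μM. Then 100 μM Ac-WLA-AMC, 380/440 nm for 1 h at 37 °C, slopes normalized to DMSO. Thrice, triplicate wells.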

[7] = target: T2, ATP-dependent Clp protease proteolytic subunit; experiment: Binding affinity to N-terminal His6-sumo-tagged full length Staphylococcus aureus ClpP expressed in Escherichia coli […] by ITC analysis
Procedure, shortened: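 ITC at 500 rpm stirring after 150 s equilibration. A discarded 1 μL first injection, then 19 injections of 2 μL over 5 s each, 2–3 min apart, into 200 μL sample cell. Reference power 7 μcal/s, high gain, 5-s filter, baseline-corrected fit.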

[8] = target: T1, ATP-dependent Clp protease proteolytic subunit (Staphylococcus aureus (strain NCTC 8325)); experiment: Binding affinity to N-terminal His6-sumo-tagged full length Staphylococcus aureus ClpP expressed in Escherichia coli […] assessed as melting temperature at 100 uM by differential scanning calorimetry analysis (reference value: 50.8 degC); procedure, shortened: as §1
Staphylococcus aureus = experiment: Inhibition of Staphylococcus aureus ClpXP expressed in Escherichia coli […] at 1 to 100 uM using FITC-casein substrate in presence of ATP-regenerating system incubated for 50 mins by fluorescence based assay
Procedure, shortened: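 3.6 μM SaClpP with 3 μM SaClpX in 25 mM Hepes pH 7.5, 20 mM MgCl2, 30 mM KCl, 0.03% Tween 20, 10% glycerol, 2 mM DTT. ATP regeneration: 4 mM ATP, 20 U/mL creatine kinase, 16 mM creatine phosphate. FITC-casein 0.048 mg/mL, 494/521 nm for 50 min; slope 300–1200 s vs DMSO. Thrice, triplicate wells.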

[9] = Inhibition of AlgW (unknown origin) up to 100 uM pre-incubated for 10 mins before Abz-T-V-A-W-pNA addition and measured after 1 hr by fluorescence based assay
[10] = Inhibition of Pseudomonas aeruginosa ClpP1 expressed in Escherichia coli […] pre-incubated for 10 mins before Suc-LY- AMC addition and measured after 1 hr by fluorescence based assay relative to control
Procedure, shortened: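 PaClpP1 (0.5 μM monomer) in 25 mM Tris-Cl pH 7.5, 150 mM NaCl. Preincubated 10 min at RT with inhibitor, two-fold dilutions over 8 steps from 50 μM. Then 50 μM Suc-LY-AMC, 380/440 nm for 1 h at 37 °C, slopes normalized to DMSO. Thrice, triplicate wells.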

[11] = target: Coagulation factor X (Homo sapiens) (UniProt P00742); experiment: Inhibition of human F10a up to 100 uM pre-incubated for 10 mins before Pefachrome Fxa addition and measured after […] based assay
Chain of Coagulation factor X (Homo sapiens) (P00742 41-179 limits assumed): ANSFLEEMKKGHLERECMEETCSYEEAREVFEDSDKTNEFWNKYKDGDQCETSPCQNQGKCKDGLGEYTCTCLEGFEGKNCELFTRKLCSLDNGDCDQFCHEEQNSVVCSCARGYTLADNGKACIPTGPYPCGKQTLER
Chain of Coagulation factor X (Homo sapiens) (P00742 235-488 limits assumed): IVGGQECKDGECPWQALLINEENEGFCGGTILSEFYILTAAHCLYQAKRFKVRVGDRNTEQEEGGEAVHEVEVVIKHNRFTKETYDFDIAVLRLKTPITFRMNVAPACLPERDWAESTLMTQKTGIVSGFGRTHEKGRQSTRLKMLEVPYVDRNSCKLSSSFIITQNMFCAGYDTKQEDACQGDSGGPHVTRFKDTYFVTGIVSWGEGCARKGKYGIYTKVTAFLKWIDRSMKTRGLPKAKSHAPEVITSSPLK

[12] = target: ATP-dependent Clp protease proteolytic subunit (Escherichia coli (strain K12), UniProt P0A6G7); experiment: Inhibition of Escherichia coli ClpP
Chain of ATP-dependent Clp protease proteolytic subunit (Escherichia coli (strain K12), UniProt P0A6G7) (P0A6G7 whole entry): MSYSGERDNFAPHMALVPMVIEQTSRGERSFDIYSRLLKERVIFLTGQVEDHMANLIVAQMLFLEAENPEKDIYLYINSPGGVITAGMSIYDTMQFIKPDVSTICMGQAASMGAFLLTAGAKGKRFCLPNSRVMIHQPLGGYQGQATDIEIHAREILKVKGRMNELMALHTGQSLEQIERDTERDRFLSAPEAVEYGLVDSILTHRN

SMILES | Activity [1] | inhibition [2] | ΔTm [3] | inhibition [4] | EC50 [5] | IC50 [6] | Kd [7] | Tm [8] | inhibition (Staphylococcus aureus) | inhibition [9] | IC50 [10] | inhibition [11] | IC50 [12]
CC(C)C[C@H](NC(=O)CNC(=O)c1cc(Cl)ccc1Cl)B1OC(=O)CC(CC(=O)O)(C(=O)O)O1 (stereo partly drawn) | 100% | Active | 29.5 to 42.2 °C | Active | 19.9 µM | 3 to 25 µM | 7.3 µM | 66.5 °C | inactive | inactive | 3 to 25 µM | inactive | 
CC(C)C[C@H](NC(=O)OCc1ccccc1)C(=O)N[C@@H](Cc1ccc(O)cc1)C(=O)CCl (Cbz-Leu-Tyr-CH2Cl) |  |  |  |  |  |  |  |  |  |  |  |  | 14.4 µM

From ChEMBL document CHEMBL4402562, “Discovery of Novel Peptidomimetic Boronate ClpP Inhibitors with Noncanonical Enzyme Mechanism as Potent Virulence Blockers in Vitro and in Vivo” (J Med Chem, 2020)
